From ChEMBL document CHEMBL3758168, “Hybrid triazoles: Design and synthesis as potential dual inhibitor of growth and efflux inhibition in tuberculosis” (Eur J Med Chem, 2016)
Converted amounts (≈) assume the structure as drawn.

What was measured:
[1] = test system: Mycolicibacterium smegmatis; assay: Anti-tubercular activity against Mycobacterium smegmatis MC2 155 ATCC 700084 after 3 days by microdilution method; assay type: functional; conditions: MC2 155 ATCC 700084, 72 h
In short: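 M. smegmatis mc2155 grown in MB7H9 + 10% OADC at 37 °C with shaking to OD600 0.8. Inoculum set to 0.5 McFarland, diluted 1:100, and mixed 1:1 with two-fold serial dilutions in MB7H9. Plates incubated 3 days at 37 °C with growth and sterility controls. MIC taken as the lowest concentration with no visible growth.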

[2] = Cytotoxicity against human MDM assessed as cell viability after 3 days by Alamar blue dye-based fluorocytometric analysis relative to control; conditions: 72 h
[3] = Ratio of compound IC50 to thioridazine IC50 for human MDM; assay type: ADME; conditions: read-out: Ratio IC50
[4] = test system: Mycobacterium tuberculosis; assay: Antibacterial activity against Mycobacterium tuberculosis H37Rv ATCC 27294T assessed as isoniazid MIC at 64 ug/ml after 7 days by microdilution checkerboard assay; assay type: functional; conditions: 168 h
In short: (§1)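 Two-dimensional checkerboard in H37Rv at 10^5 CFU/ml in MB7H9/OADC. Partner drug (amikacin, EtBr, isoniazid, ofloxacin or rifampin) two-fold serially diluted across columns 3-11. Test compound two-fold serially diluted down rows 2-6. Plates incubated 7 days at 37 °C, then MTT added overnight. […] Run in triplicate.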

[5] = test system: Mycobacterium tuberculosis; assay: Antibacterial activity against Mycobacterium tuberculosis H37Rv ATCC 27294T assessed as isoniazid MIC at 32 ug/ml after 7 days by microdilution checkerboard assay; assay type: functional; conditions: 168 h; in short: as §1
[6] = test system: Mycobacterium tuberculosis; assay: Antibacterial activity against Mycobacterium tuberculosis H37Rv ATCC 27294T assessed as isoniazid MIC at 128 ug/ml after 7 days by microdilution checkerboard assay; assay type: functional; conditions: 168 h; in short: as §1
[7] = test system: Mycobacterium tuberculosis; assay: Antibacterial activity against Mycobacterium tuberculosis H37Rv ATCC 27294T assessed as ethidium bromide MIC at 32 ug/ml after 7 days by microdilution checkerboard assay; assay type: functional; conditions: 168 h; in short: as §1
[8] = test system: Mycobacterium tuberculosis; assay: Antibacterial activity against Mycobacterium tuberculosis H37Rv ATCC 27294T assessed as ethidium bromide MIC at 2 ug/ml after 7 days by microdilution checkerboard assay; assay type: functional; conditions: 168 h; in short: as §1
[9] = test system: Mycobacterium tuberculosis; assay: Antibacterial activity against Mycobacterium tuberculosis H37Rv ATCC 27294T assessed as ethidium bromide MIC at 16 ug/ml after 7 days by microdilution checkerboard assay; assay type: functional; conditions: 168 h; in short: as §1
[10] = test system: Mycobacterium tuberculosis; assay: Antibacterial activity against Mycobacterium tuberculosis H37Rv ATCC 27294T assessed as ofloxacin MIC at 128 ug/ml after 7 days by microdilution checkerboard assay; assay type: functional; conditions: 168 h; in short: as §1
[11] = test system: Mycobacterium tuberculosis; assay: Antibacterial activity against Mycobacterium tuberculosis H37Rv ATCC 27294T assessed as ofloxacin MIC at 32 ug/ml after 7 days by microdilution checkerboard assay; assay type: functional; conditions: 168 h; in short: as §1
[12] = test system: Mycobacterium tuberculosis; assay: Antibacterial activity against Mycobacterium tuberculosis H37Rv ATCC 27294T assessed as ofloxacin MIC at 64 ug/ml after 7 days by microdilution checkerboard assay; assay type: functional; conditions: 168 h; in short: as §1
[13] = test system: Mycobacterium tuberculosis; assay: Antibacterial activity against Mycobacterium tuberculosis H37Rv ATCC 27294T assessed as ofloxacin MIC at 2 ug/ml after 7 days by microdilution checkerboard assay; assay type: functional; conditions: 168 h; in short: as §1
[14] = test system: Mycobacterium tuberculosis; assay: Antibacterial activity against Mycobacterium tuberculosis H37Rv ATCC 27294T assessed as ofloxacin MIC at 4 ug/ml after 7 days by microdilution checkerboard assay; assay type: functional; conditions: 168 h; in short: as §1
[15] = test system: Mycobacterium tuberculosis; assay: Antibacterial activity against Mycobacterium tuberculosis H37Rv ATCC 27294T assessed as ofloxacin MIC at 8 ug/ml after 7 days by microdilution checkerboard assay; assay type: functional; conditions: 168 h; in short: as §1
[16] = test system: Mycobacterium tuberculosis; assay: Antibacterial activity against Mycobacterium tuberculosis H37Rv ATCC 27294T assessed as ofloxacin MIC at 16 ug/ml after 7 days by microdilution checkerboard assay; assay type: functional; conditions: 168 h; in short: as §1
[17] = test system: Mycobacterium tuberculosis; assay: Antibacterial activity against Mycobacterium tuberculosis H37Rv ATCC 27294T assessed as amikacin MIC at 128 ug/ml after 7 days by microdilution checkerboard assay; assay type: functional; conditions: 168 h; in short: as §1
[18] = test system: Mycobacterium tuberculosis; assay: Modulation factor, ratio of ofloxacin MIC to compound MIC for Mycobacterium tuberculosis H37Rv ATCC 27294T at 128 ug/ml in presence of ofloxacin; assay type: functional
[19] = test system: Mycobacterium tuberculosis; assay: Anti-tubercular activity against Mycobacterium tuberculosis H37Rv ATCC 27294T after 7 days by mircodilution method; assay type: functional; conditions: 168 h
In short: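 H37Rv grown static in MB7H9 + 10% OADC at 37 °C to OD600 0.8, then diluted to about 10^5 cells/ml. Mixed 1:1 with two-fold serial dilutions in MB7H9/OADC and incubated 7 days at 37 °C. MTT added to final 2.5% and plates incubated overnight. MIC is the lowest concentration with no colour change. Run in triplicate.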

[20] = test system: Mycobacterium tuberculosis; assay: Antibacterial activity against Mycobacterium tuberculosis H37Rv ATCC 27294T assessed as isoniazid MIC at 4 ug/ml after 7 days by microdilution checkerboard; assay type: functional; conditions: 168 h; in short: as §1
[21] = test system: Mycobacterium tuberculosis; assay: Antibacterial activity against Mycobacterium tuberculosis H37Rv ATCC 27294T assessed as isoniazid MIC at 2 ug/ml after 7 days by microdilution checkerboard assay; assay type: functional; conditions: 168 h; in short: as §1
[22] = test system: Mycobacterium tuberculosis; assay: Antibacterial activity against Mycobacterium tuberculosis H37Rv ATCC 27294T assessed as amikacin MIC at 16 ug/ml after 7 days by microdilution checkerboard assay; assay type: functional; conditions: 168 h; in short: as §1
[23] = test system: Mycobacterium tuberculosis; assay: Antibacterial activity against Mycobacterium tuberculosis H37Rv ATCC 27294T assessed as rifampin MIC at 128 ug/ml after 7 days by microdilution checkerboard assay; assay type: functional; conditions: 168 h
In short: (§2)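 M. tuberculosis H37Rv grown in MB7H9 + 10% OADC at 37 °C to OD600 0.8; plates inoculated at 10^5 CFU/ml. Rifampicin two-fold serially diluted across columns, test compound two-fold diluted down rows (two-dimensional checkerboard). Sealed, 37 °C for seven days, then MTT added and incubated overnight. MIC read as no colour change. Triplicate.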

[24] = test system: Mycobacterium tuberculosis; assay: Antibacterial activity against Mycobacterium tuberculosis H37Rv ATCC 27294T assessed as rifampin MIC at 64 ug/ml after 7 days by microdilution checkerboard assay; assay type: functional; conditions: 168 h; in short: as §2
[25] = test system: Mycobacterium tuberculosis; assay: Antibacterial activity against Mycobacterium tuberculosis H37Rv ATCC 27294T assessed as rifampin MIC at 2 ug/ml after 7 days by microdilution checkerboard assay; assay type: functional; conditions: 168 h; in short: as §2
[26] = test system: Mycobacterium tuberculosis; assay: Antibacterial activity against Mycobacterium tuberculosis H37Rv ATCC 27294T assessed as rifampin MIC at 4 ug/ml after 7 days by microdilution checkerboard assay; assay type: functional; conditions: 168 h; in short: as §2
[27] = test system: Mycobacterium tuberculosis; assay: Antibacterial activity against Mycobacterium tuberculosis H37Rv ATCC 27294T assessed as rifampin MIC at 8 ug/ml after 7 days by microdilution checkerboard assay; assay type: functional; conditions: 168 h; in short: as §2
[28] = test system: Mycobacterium tuberculosis; assay: Modulation factor, ratio of isoniazid MIC to compound MIC for Mycobacterium tuberculosis H37Rv ATCC 27294T at 128 ug/ml in presence of isoniazid; assay type: functional
[29] = test system: Mycobacterium tuberculosis; assay: Modulation factor, ratio of refampin MIC to compound MIC for Mycobacterium tuberculosis H37Rv ATCC 27294T at 64 ug/ml in presence of refampin; assay type: functional
[30] = test system: Mycobacterium tuberculosis; assay: Modulation factor, ratio of amikacin MIC to compound MIC for Mycobacterium tuberculosis H37Rv ATCC 27294T at 128 ug/ml in presence of amikacin; assay type: functional

For `CCCSc1nnc(COc2ccccc2C2=NOC(c3ccc(Cl)cc3Cl)C2)n1NC(=O)CCl` (stereo not given), the MIC [1] was 4 µg/mL (≈ 7.21 µM), the IC50 [2] was 28.7 µg/mL (≈ 51.7 µM) and the selectivity ratio [3] was 3. The MIC [4] was 0.1 µg/mL, the MIC [5] was 0.1 µg/mL and the MIC [6] was 0.00156 µg/mL. The MIC [7] was 12.5 µg/mL, the MIC [8] was 12.5 µg/mL and the MIC [9] was 12.5 µg/mL. The MIC [10] was 0.625 µg/mL, the MIC [11] was 1 µg/mL and the MIC [12] was 1 µg/mL. It also gave an MIC [13] of 2 µg/mL, an MIC [14] of 2 µg/mL and an MIC [15] of 1 µg/mL. The MIC [16] was 1 µg/mL, the MIC [17] was 0.125 µg/mL and the Ratio [18] was 32. The MIC [19] was 64 µg/mL (≈ 115 µM), the MIC [20] was 0.1 µg/mL and the MIC [21] was 0.1 µg/mL. For the same molecule, the MIC [22] was 1 µg/mL, the MIC [23] was 0.0156 µg/mL and the MIC [24] was 0.25 µg/mL. For the same molecule, the MIC [25] was 0.5 µg/mL, the MIC [26] was 0.5 µg/mL and the MIC [27] was 0.5 µg/mL. The Ratio [28] was 64, the Ratio [29] was 4 and the Ratio [30] was 16.
